Ki and Kd data for nine molecules are collected here from ChEMBL document CHEMBL1145095, “New bivalent PKC ligands linked by a carbon spacer: enhancement in binding affinity” (J Med Chem, 2003).

For assay [1], the target named is T1, Protein kinase C delta type (Mus musculus, UniProt P28867). The assay can be described thus: Tested for ability to displace […] phorbol 12,13- dibutyrate binding from recombinant C1b domain of murine Protein kinase C delta in presence of [Ca2+].
The target of assay [2] is T1, Protein kinase C delta type. The assay can be described thus: Tested for ability to displace […] phorbol 12,13- dibutyrate binding from recombinant murine Protein kinase C delta in presence of [Ca2+].
Assay [3] concerns the target T2, Protein kinase C gamma type (Homo sapiens, UniProt P05129). The assay can be described thus: Binding affinity for human Protein kinase C gamma with [Ca2+]. The essentials: (§1)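 Ligand interaction with each PKC isozyme (α, δ, β1, γ or ε) was measured as competition by the nonradioactive ligand against [³H]PDBU binding to that isozyme, using an earlier published method. Affinities are expressed as Ki.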

Assay [4] deals with T3, Protein kinase C epsilon type (Homo sapiens, UniProt Q02156).
T3 sequence (Q02156 whole entry): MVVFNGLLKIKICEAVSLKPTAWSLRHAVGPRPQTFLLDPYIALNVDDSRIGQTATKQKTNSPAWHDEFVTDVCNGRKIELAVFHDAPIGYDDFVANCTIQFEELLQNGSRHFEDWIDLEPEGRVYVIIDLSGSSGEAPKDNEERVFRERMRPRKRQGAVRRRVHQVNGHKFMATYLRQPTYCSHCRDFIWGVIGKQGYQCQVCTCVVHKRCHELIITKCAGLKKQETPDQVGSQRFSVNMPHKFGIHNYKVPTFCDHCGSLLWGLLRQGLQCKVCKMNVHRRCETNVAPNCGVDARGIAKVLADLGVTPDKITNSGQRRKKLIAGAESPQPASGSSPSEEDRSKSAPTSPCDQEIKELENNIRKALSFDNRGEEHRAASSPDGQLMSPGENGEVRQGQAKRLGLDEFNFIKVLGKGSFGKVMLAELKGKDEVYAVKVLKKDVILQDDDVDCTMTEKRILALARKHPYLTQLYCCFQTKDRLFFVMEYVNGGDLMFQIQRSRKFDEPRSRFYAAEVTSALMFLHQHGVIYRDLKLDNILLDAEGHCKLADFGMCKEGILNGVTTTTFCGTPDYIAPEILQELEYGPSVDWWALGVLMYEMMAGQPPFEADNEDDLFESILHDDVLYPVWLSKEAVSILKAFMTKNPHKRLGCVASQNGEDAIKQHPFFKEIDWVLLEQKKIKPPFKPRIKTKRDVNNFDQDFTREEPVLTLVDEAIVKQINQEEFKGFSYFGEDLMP
Put plainly: Inhibition of human Protein kinase C epsilon. In outline: as §1

Assay [5] deals with T4, Protein kinase C beta type (Homo sapiens, UniProt P05771). Put plainly: Binding affinity for human PKC beta-1. In outline:
as §1

Assay [6] concerns the target T2, Protein kinase C gamma type. The assay can be described thus: Inhibition of human Protein kinase C gamma with [Ca2+]. In outline:
as §1

Assay [7] has as its target T5, Protein kinase C delta type (Homo sapiens, UniProt Q05655). The assay can be described thus: Binding affinity for human Protein kinase C delta. The essentials: as §1
Assay [8] deals with T5, Protein kinase C delta type. Put plainly: Inhibition of human Protein kinase C delta. The essentials: as §1
The target of assay [9] is T4, Protein kinase C beta type. Put plainly: Inhibition of human PKC beta-1. In outline: as §1
Assay [10] has as its target T3, Protein kinase C epsilon type. Put plainly: Binding affinity for human Protein kinase C epsilon. The essentials: as §1

Molecules are shown by their SMILES.

T1 sequence (P28867 whole entry, the tested form may be a part): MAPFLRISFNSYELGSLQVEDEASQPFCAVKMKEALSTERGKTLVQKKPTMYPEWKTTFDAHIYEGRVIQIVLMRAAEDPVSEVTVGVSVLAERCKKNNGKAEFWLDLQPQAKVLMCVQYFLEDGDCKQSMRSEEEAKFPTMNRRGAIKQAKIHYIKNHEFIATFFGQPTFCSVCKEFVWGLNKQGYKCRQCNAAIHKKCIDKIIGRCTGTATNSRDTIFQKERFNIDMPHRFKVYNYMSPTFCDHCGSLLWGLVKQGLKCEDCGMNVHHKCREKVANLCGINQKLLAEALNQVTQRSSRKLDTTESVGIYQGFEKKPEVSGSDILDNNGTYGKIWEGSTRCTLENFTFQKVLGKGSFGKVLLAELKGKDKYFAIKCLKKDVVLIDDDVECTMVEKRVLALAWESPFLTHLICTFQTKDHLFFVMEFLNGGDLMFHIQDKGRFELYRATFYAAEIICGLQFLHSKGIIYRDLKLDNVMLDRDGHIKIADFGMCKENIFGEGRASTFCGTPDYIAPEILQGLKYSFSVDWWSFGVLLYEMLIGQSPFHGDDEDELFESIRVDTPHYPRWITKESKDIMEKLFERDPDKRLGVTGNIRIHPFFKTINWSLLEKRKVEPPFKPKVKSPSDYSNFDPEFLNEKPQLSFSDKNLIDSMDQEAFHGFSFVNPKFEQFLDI
T5 sequence (Q05655 whole entry): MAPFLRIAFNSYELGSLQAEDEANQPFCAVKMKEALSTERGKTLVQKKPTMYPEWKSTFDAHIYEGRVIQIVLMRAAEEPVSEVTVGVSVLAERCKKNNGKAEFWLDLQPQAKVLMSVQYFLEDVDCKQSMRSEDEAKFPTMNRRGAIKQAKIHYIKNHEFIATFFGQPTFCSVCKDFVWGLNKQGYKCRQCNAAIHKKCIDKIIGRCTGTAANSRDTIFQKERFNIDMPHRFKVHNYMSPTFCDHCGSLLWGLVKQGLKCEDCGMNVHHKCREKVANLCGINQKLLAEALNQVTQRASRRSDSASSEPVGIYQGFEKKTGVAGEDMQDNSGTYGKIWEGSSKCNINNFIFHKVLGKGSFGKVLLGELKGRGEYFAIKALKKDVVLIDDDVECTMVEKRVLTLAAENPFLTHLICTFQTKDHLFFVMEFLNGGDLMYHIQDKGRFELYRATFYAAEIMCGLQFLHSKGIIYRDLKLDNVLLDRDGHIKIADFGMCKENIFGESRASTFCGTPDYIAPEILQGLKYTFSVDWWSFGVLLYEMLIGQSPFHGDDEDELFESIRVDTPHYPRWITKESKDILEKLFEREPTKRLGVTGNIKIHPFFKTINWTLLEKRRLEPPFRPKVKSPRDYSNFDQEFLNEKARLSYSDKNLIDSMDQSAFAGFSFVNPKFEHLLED
T4 sequence (P05771 whole entry): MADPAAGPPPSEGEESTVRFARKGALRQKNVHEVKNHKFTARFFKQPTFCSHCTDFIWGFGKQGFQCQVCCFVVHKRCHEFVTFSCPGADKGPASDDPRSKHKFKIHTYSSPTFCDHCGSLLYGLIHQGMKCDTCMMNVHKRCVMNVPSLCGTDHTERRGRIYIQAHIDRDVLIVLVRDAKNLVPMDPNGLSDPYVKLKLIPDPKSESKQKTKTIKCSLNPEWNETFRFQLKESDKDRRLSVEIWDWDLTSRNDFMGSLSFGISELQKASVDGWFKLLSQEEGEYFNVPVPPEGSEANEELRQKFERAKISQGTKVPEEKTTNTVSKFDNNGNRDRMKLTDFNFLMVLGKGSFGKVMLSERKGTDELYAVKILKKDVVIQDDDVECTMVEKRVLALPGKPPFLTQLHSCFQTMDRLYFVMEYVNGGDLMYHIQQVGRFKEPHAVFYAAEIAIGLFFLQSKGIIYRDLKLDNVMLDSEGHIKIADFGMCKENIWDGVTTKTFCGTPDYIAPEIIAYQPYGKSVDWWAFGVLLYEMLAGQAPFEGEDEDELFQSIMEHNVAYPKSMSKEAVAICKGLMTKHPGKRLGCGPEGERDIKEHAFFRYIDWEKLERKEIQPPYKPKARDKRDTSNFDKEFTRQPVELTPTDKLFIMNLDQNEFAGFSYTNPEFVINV

For orientation: Ki means the equilibrium dissociation constant of an inhibitor or competing ligand from its target. On to `CC(C)[C@H]1C(=O)N[C@H](CO)Cc2cc(NC(=O)CCCCCCCCC(=O)Nc3ccc4c(c3)N(C)[C@@H](C(C)C)C(=O)N[C@H](CO)C4)ccc2N1C`, for which the figures for the Ki in assay [1] and in [2] were 1.27 nM and 5.75 nM, respectively.
As to `CC(C)[C@H]1C(=O)N[C@H](CO)Cc2cc(NC(=O)CCCCCCCCCCCCCCCCCCCCC(=O)Nc3ccc4c(c3)N(C)[C@@H](C(C)C)C(=O)N[C@H](CO)C4)ccc2N1C`, the Ki in [1] came out at 0.11 nM; in assay [2], 0.38 nM.
As for `CC(C)[C@H]1C(=O)N[C@H](CO)Cc2cc(NC(=O)CCCCCCCCCCC(=O)Nc3ccc4c(c3)N(C)[C@@H](C(C)C)C(=O)N[C@H](CO)C4)ccc2N1C`, the inhibitory constant (Ki) in [1] was found to be 0.48 nM; in [2], 1.31 nM.
For `CC(C)[C@H]1C(=O)N[C@H](CO)C1c1ccc(OC(=O)CCCCCCCCCCC(=O)Oc2ccc([C@H]3[C@@H](C(C)C)C(=O)N[C@@H]3CO)c3ccccc23)c2ccccc12` (stereo not given in full), the inhibitory constant (Ki) in [2] was determined as 44.8 nM.
With `CC(C)[C@H]1C(=O)N[C@H](CO)Cc2cc(NC(=O)CCCCCCC(=O)Nc3ccc4c(c3)N(C)[C@@H](C(C)C)C(=O)N[C@H](CO)C4)ccc2N1C`, the figures for the inhibition constant (Ki) in [1] and in [2] were 30.6 nM and 170 nM, respectively.
For `CC(C)[C@H]1C(=O)N[C@H](CO)Cc2cc(NC(=O)CCCCCCCCC(=O)Nc3ccc(O)c4ccccc34)ccc2N1C`, in that order: 4.4 nM and 21.6 nM.
For the molecule `CC(C)[C@H]1C(=O)N[C@H](CO)Cc2cc(NC(=O)CCCCCCCCCCCCCCC(=O)Nc3ccc4c(c3)N(C)[C@@H](C(C)C)C(=O)N[C@H](CO)C4)ccc2N1C`, the figures for the Ki in [1] and in [2] were 0.14 nM and 0.36 nM, respectively.
Take `CC(C)[C@H]1C(=O)N[C@H](CO)Cc2cc(NC(=O)CCCCC(=O)Nc3ccc4c(c3)N(C)[C@@H](C(C)C)C(=O)N[C@H](CO)C4)ccc2N1C`: the results for the inhibition constant (Ki) in assay [1] and in assay [2] were 16.8 nM and 67.8 nM, respectively.
Usually Kd stands for the concentration at which binding is half-saturated. Read a high Kd as weaker binding. In the case of `CC(C)[C@H]1C(=O)N[C@H](CO)Cc2cc(NC(=O)CCCCCCCCCCCCC(=O)Nc3ccc4c(c3)N(C)[C@@H](C(C)C)C(=O)N[C@H](CO)C4)ccc2N1C`, the dissociation constant Kd in assay [3] stood at 0.16 nM; in assay [5], 0.19 nM; in assay [7] it was 1 nM; in assay [10], 0.37 nM. Besides, the inhibition constant Ki in [4] was 0.55 nM; in [6], 1.5 nM; in [1], 0.33 nM; in assay [2], 0.78 nM; in assay [8], 2.12 nM; in assay [9], 1.42 nM.
